In ChEMBL document CHEMBL4715702, “Overcoming multidrug resistance by targeting mitochondria with NO-donating doxorubicins” (Bioorg Med Chem, 2016):
The source made the active and inactive calls. No cut-off for these calls is given here.

Tests used:
[1] = Prodrug release in doxorubicin-resistant human HT-29 cells assessed as increase in NO level by measuring induction of P-glycoprotein nitration in plasma membrane at 5 uM incubated for 24 hrs by western blot analysis; format: cell membranes, Cell membrane; conditions: ht-29, 24 h
How it was run: (§1)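 Cells 24 h with 5 µmol/L compound. Plasma-membrane proteins isolated by surface biotinylation, 50 µg run on SDS-PAGE, probed for Pgp with pancadherin loading control; nitration detected by Western blot, peroxidase secondary and chemiluminescence. Representative of three experiments.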

[2] = Prodrug release in human HT-29 cells assessed as increase in NO level by measuring induction of P-glycoprotein nitration in plasma membrane at 5 uM incubated for 24 hrs by western blot analysis; format: cell membranes, Cell membrane; conditions: ht-29, 24 h; how it was run: as §1
[3] = Prodrug release in human HT-29 cells assessed as increase in NO level by measuring nitrite release at 5 uM incubated for 24 hrs by spectrophotometric analysis; format: ADME, cell-based; conditions: ht-29, 24 h
How it was run: (§2)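 After 24 h culture with 5 µmol/L compound, medium mixed 1:1 with Griess reagent, 10 min 37°C in dark, absorbance 540 nm. Cell-free blank subtracted; nitrite expressed as nmol/mg cell protein. HT29/dx maintained in 200 nmol/L DOXO. Triplicate, mean ± SD (n = 3).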

[4] = Prodrug release in doxorubicin-resistant human HT-29 cells assessed as increase in NO level by measuring nitrite release at 5 uM incubated for 24 hrs by spectrophotometric analysis; format: ADME, cell-based; conditions: ht-29, 24 h; how it was run: as §2
[5] = Prodrug release in human HT-29 cells assessed as increase in NO level by measuring plasma membrane associated MRP1/BCRP nitration mediated drug uptake at 5 uM incubated for 24 hrs by spectrofluorometric analysis; format: ADME, cell membranes; conditions: ht-29, 24 h
How it was run: (§3)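 Cells 24 h with 5 µmol/L compound; DOXO in whole-cell lysates measured fluorimetrically (ex 475/em 553 nm), cell-free blank subtracted, converted to nmol DOXO/mg protein by calibration curve. Triplicate, mean ± SD.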

[6] = Prodrug release in doxorubicin-resistant human HT-29 cells assessed as increase in NO level by measuring plasma membrane associated MRP1/BCRP nitration mediated drug uptake at 5 uM incubated for 24 hrs by spectrofluorometric analysis; format: ADME, cell membranes; conditions: ht-29, 24 h; how it was run: as §3
HT-29 [7] = assay: Cytotoxicity against doxorubicin-resistant human HT-29 cells assessed as LDH release at 5 uM incubated for 24 hrs; format: functional, cell-based
How it was run: (§4)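 Extracellular medium spun 12,000 × g 5 min; cells detached, sonicated in 82.3 mmol/L triethanolamine phosphate-HCl pH 7.6. LDH activity read in medium and lysate at 340 nm over 6 min, as µmol NADH oxidized/min/dish; extracellular LDH given as % of total dish activity. Compounds from DMSO stock, 5 µM final, 1% DMSO; controls 1% DMSO. Triplicate, mean ± SD.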

HT-29 [8] = assay: Cytotoxicity against human HT-29 cells assessed as LDH release at 5 uM incubated for 24 hrs; format: functional, cell-based; how it was run: as §4
[9] = Stability of the compound assessed as human serum esterase-mediated compound hydrolysis by measuring half life at 100 uM by RP-HPLC analysis; format: ADME, cell-free
How it was run: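 Compound from 10 mM DMSO stock added to human male AB serum preheated to 37 °C, 100 µM final, incubated at 37 ± 0.5 °C. Aliquots deproteinized with acetonitrile/0.1% HCOOH, centrifuged, filtered. Parent and degradation products quantified by RP-HPLC (234 and 480 nm) against 1–100 µM calibration. At least triplicate.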

HT-29 [10] = assay: Induction of apoptosis in doxorubicin-resistant human HT29 cells assessed as activation of caspase 3 using DEVD-AMC substrate at 5 uM incubated for 24 hrs by fluorescence based assay; format: functional, cell-based
How it was run: (§5)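 Cells 24 h in 5 µmol/L compound or fresh medium, lysed in HEPES/KOH buffer pH 7.5. 20 µg lysate incubated 1 h at 37°C with 20 µmol/L LEHD-AMC (caspase 9) or DEVD-AMC (caspase 3) in HEPES/CHAPS/sucrose/DTT buffer pH 7.5. Stopped with ice-cold 0.1% TCA; AMC fluorescence ex 380/em 460 nm, converted to nmol AMC/µg protein via AMC standards. Triplicate.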

HT-29 [11] = assay: Induction of apoptosis in human HT29 cells assessed as activation of caspase 3 using DEVD-AMC substrate at 5 uM incubated for 24 hrs by fluorescence based assay; format: functional, cell-based; how it was run: as §5
HT-29 [12] = assay: Induction of apoptosis in doxorubicin-resistant human HT29 cells assessed as activation of caspase 9 using LEHD-AMC substrate at 5 uM incubated for 24 hrs by fluorescence based assay; format: functional, cell-based; how it was run: as §5
HT-29 [13] = assay: Induction of apoptosis in human HT29 cells assessed as activation of caspase 9 using LEHD-AMC substrate at 5 uM incubated for 24 hrs by fluorescence based assay; format: functional, cell-based; how it was run: as §5
H9c2 = assay: Cardiotoxicity against rat H9c2 cells assessed as LDH release at 5 uM incubated for 24 hrs; format: toxicity, cell-based; conditions: h9c2, 24 h; how it was run: as §4
HT-29 [14] = assay: Upregulation of iNOS protein expression in human HT-29 cells; format: functional, cell-based
How it was run: (§6)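 HT29 and HT29/dx cells incubated 24 h with compound or fresh medium; lysed in MLB buffer pH 7.5, sonicated, centrifuged 13,000 x g 10 min 4°C; iNOS detected in whole-cell lysate by Western blotting.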

HT-29 [15] = assay: Upregulation of iNOS protein expression in doxorubicin-resistant human HT-29 cells; format: functional, cell-based; how it was run: as §6
[16] = Prodrug release in human HT-29 cells assessed as increase in NO level by measuring mitochondria associated MRP1/BCRP/P-gp nitration mediated drug uptake at 5 uM incubated for 24 hrs by spectrofluorometric analysis; format: ADME; conditions: ht-29, 24 h
How it was run: (§7)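 Cells 24 h with 5 µmol/L compound; mitochondrial fractions isolated (porin check by immunoblot), DOXO measured fluorimetrically (ex 475/em 553 nm) with blank subtraction and calibration curve; expressed as nmol DOXO/mg mitochondrial protein. Triplicate, mean ± SD.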

[17] = Prodrug release in doxorubicin-resistant human HT-29 cells assessed as increase in NO level by measuring mitochondria associated MRP1/BCRP/P-gp nitration mediated drug uptake at 5 uM incubated for 24 hrs by spectrofluorometric analysis; format: ADME; conditions: ht-29, 24 h; how it was run: as §7
[18] = Prodrug release in human HT-29 cells assessed as increase in NO level by measuring induction of P-glycoprotein nitration in mitochondria at 5 uM incubated for 24 hrs by western blot analysis; conditions: ht-29, 24 h
How it was run: (§8)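 Cells 24 h with 5 µmol/L compound. Mitochondrial extracts, 10 µg protein, run on SDS-PAGE and probed for Pgp, porin as loading control; nitration detected by Western blot with peroxidase secondary and chemiluminescence. Representative of three experiments.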

[19] = Prodrug release in doxrubicin-resistant human HT-29 cells assessed as increase in NO level by measuring induction of P-glycoprotein nitration in mitochondria at 5 uM incubated for 24 hrs by western blot analysis; conditions: ht-29, 24 h; how it was run: as §8

With `COc1cccc2c1C(=O)c1c(O)c3c(c(O)c1C2=O)C[C@@](O)(C(=O)COC(=O)C(C)(C)CO[N+](=O)[O-])C[C@@H]3O[C@H]1C[C@H](N)[C@H](O)[C@H](C)O1.Cl` the Activity [1] was “Not Active”, the Activity [2] was “Not Active” and the Drug metabolism [3] was “Metabolite_Detected”. For the same compound, the Drug metabolism [4] was “Metabolite_Detected”, the Drug uptake [5] was “Active” and the Drug uptake [6] was “Active”. The Activity (HT-29 [7]) was “Active”, the Activity (HT-29 [8]) was “Active” and the half-life at 100 µM [9] was 21.7 h. For the same compound, the Activity (HT-29 [10]) was “Active”, the Activity (HT-29 [11]) was “Active” and the Activity (HT-29 [12]) was “Active”. The Activity (HT-29 [13]) was “Active”, the Activity (H9c2) was “Non-Toxic” and the Activity (HT-29 [14]) was “Active”. The Activity (HT-29 [15]) was “Active”, the Drug uptake [16] was “Active” and the Drug uptake [17] was “Active”. For the same compound, the Activity [18] was “Active” and the Activity [19] was “Active”.
